This is a sample that favours compounds with a hit; in the whole collection about 4.7% have one here.
ADAM10 inh: human ADAM10 inhibitors, primary screen, biochemical, QFRET, HTS. recombinant ADAM10, EDANS/DABCYL FRET peptide cleavage, 3 h. inhibition, % at 7 µM. 370,000 compounds, 0.62% hits. AID 720582, 2013;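 active = inhibition above a per-campaign cutoff equal to the mean of compounds falling between control-based bounds plus 3 SD, cut at about 20% in these data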;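 also: 0% = DMSO wells while the 100% control is not disclosed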
Target sequence (O14672 214-748 limits assumed): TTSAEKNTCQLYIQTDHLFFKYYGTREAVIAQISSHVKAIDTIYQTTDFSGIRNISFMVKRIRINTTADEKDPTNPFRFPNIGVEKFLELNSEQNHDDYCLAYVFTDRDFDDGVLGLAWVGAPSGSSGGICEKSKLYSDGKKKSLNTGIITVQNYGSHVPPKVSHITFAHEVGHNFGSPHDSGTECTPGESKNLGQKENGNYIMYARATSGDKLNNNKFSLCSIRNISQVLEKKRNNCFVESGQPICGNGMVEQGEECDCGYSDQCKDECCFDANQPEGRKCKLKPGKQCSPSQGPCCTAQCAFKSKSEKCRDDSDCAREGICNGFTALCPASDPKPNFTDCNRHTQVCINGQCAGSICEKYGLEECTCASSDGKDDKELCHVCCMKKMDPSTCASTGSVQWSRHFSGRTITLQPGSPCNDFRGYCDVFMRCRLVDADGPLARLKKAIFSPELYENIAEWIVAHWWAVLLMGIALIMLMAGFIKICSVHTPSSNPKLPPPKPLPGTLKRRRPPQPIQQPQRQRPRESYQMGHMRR
ADAM17 inh: ADAM17 inhibitors, primary screen, biochemical, QFRET; inhibition, % at 6.95 µM; 370,000 compounds, 0.83% hits; Disintegrin and metalloproteinase domain-containing protein 17 (Homo sapiens), P78536; AID 720648, 2013; recombinant ADAM17, EDANS/DABCYL FRET peptide cleavage;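 active = inhibition above the mean of compounds lying between control limits plus 3 SD, set per campaign, cut at about 8.5% in these data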;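 also: 0% = DMSO-only wells as the low control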
MPTP inh: mitochondrial permeability transition pore inhibitors, primary screen, biochemical, isolated mouse mitochondria, absorbance | Ca2+ swelling absorbance, 30 min | inhibition, % at 10 µM | 360,000 compounds, 1.4% hits | AID 602449, 2012;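 active = inhibition of 50% or more, scaled per plate between neutral and stimulator controls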;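 also: 0% = DMSO wells given calcium and 100% = 1 mM EGTA wells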
SKN-1 block: suppressors of acrylamide-induced Pgst-4::GFP reporter in worms, primary screen, SKN-1 inhibitor project, whole organism, uHTS, GFP/RFP fluorescence ratio, strain VP596. C. elegans VP596 Pgst-4::GFP/RFP ratio, 24 h. inhibition, % at 21.8 µM. 360,000 compounds, 0.49% hits;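 active = interference check ratio from 0.5 to 1.5 plus GFP to RFP signal ratio inhibition reaching or exceeding a fixed threshold, cut at about 30% in these data, passing the limit was not always enough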
GRIN3A LBD mod: binders of NR3A ligand-binding domain, primary screen, biophysical, differential scanning fluorimetry, uHTS. Glutamate receptor ionotropic, NMDA 3A (GRIN3A) ligand-binding domain. NR3A LBD differential scanning fluorimetry, Tm shift; 0% = protein alone, 100% = glycine-bound protein. Tm shift relative to glycine control, % at 25 µM. 340,000 compounds, 2.5% hits;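 active = melting temperature shift of at least 10% of the positive control shift, at one fixed dose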
MT1-MMP act inh: blockers of MT1-MMP proenzyme processing, primary screen, HT1080 RFP-PRO-GFP cells, GFP/RFP fluorescence; Matrix metalloproteinase-14 (Homo sapiens), P50281; GFP/RFP ratio fluorescence, overnight; percent of plate control window, DMSO zero; GFP/RFP ratio change, % at 20 µM; 360,000 compounds, 0.061% hits;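 active = GFP/RFP ratio change of at least 30% with cell ATP level not reduced by more than half and red fluorescence within 50% of control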
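Test system: HT1080 cells expressing an RFP-PRO-GFP fluorescent reporter construct / Compound dosing: single-point 20 µM compound, 1% DMSO / Schedule: cells overnight before dosing, compound overnight, 37 °C, 5% CO2 / Evaluation: GFP/RFP fluorescence ratio / Control set: DMSO and RFP-L50D-GFP cell wells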
ADAM10 confirm: human ADAM10 inhibitors, confirmation, biochemical, QFRET, triplicate; shares compounds with ADAM10 inh; ADAM10 QFRET peptide cleavage, EDANS fluorescence; inhibition, % at 6.95 µM; 2,100 compounds, 1% hits; AID 743208, 2013;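 active = inhibition above about 20% chosen separately for each screening run, limit read from the data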;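 also: 0% = DMSO wells and 100% = marimastat wells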
ADAM17 ctr: ADAM17 inhibitors, counter-screen for ADAM10 exosite inhibitor project, biochemical, QFRET, high throughput; ADAM17 QFRET peptide cleavage, EDANS fluorescence; AID 743214, 2013; shares compounds with ADAM10 inh; inhibition, % at 6.95 µM; 2,100 compounds, 0.5% hits;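 active = mean triplicate inhibition above the solvent-only control wells' mean plus 3 SD, cut at about 12% in these data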;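 also: 0% = DMSO wells and 100% = marimastat wells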
Numbers without * were called inactive.

For O=C1CC(SC2=NCCS2)C(=O)N1c1ccc(Br)cc1 (configuration not stated) the results were ADAM10 inh 0.6, ADAM17 inh 1.9, MPTP inh -4.2, SKN-1 block 1.1, GRIN3A LBD mod -1.3 and MT1-MMP act inh 4.6.
For COc1ccc(NC(=O)CN2C(=O)C(c3ccccc3)=NC23CCCCCC3)cc1 the results were ADAM10 inh 26.9*, ADAM17 inh 6.9, MPTP inh 0.6, SKN-1 block -0.4, GRIN3A LBD mod -3.5, MT1-MMP act inh -4.6, ADAM10 confirm 0.1 and ADAM17 ctr 0.4.
COc1ccccc1NS(=O)(=O)c1cn(C)cn1 was read as ADAM10 inh 2.4, ADAM17 inh -2.4, MPTP inh -0.7, SKN-1 block 14.5, GRIN3A LBD mod 0.3 and MT1-MMP act inh 3.9.
Screening CC(C)(C)C1CCc2onc(C(=O)NCc3ccc(F)cc3)c2C1 (configuration not stated) returned ADAM10 inh 21.1*, ADAM17 inh 4.0, MPTP inh -0.4, SKN-1 block -1.2, GRIN3A LBD mod -9.5, MT1-MMP act inh 5.8, ADAM10 confirm 4.1 and ADAM17 ctr 1.2.
`Cc1cccc(N2CCN(S(=O)(=O)c3ccc4c(c3)CC(=O)N4C)CC2)c1C` gave ADAM10 inh 21.4*, ADAM17 inh 0.7, MPTP inh 0.3, SKN-1 block 8.6, GRIN3A LBD mod 1.6, MT1-MMP act inh -1.5, ADAM10 confirm 0.9 and ADAM17 ctr 0.9.
CN(C)CCN1CCN([C@H]2CS(=O)(=O)N[C@@H]2COCc2ccccc2)CC1 was read as ADAM10 inh -30.8, ADAM17 inh -7.0, MPTP inh -0.8, SKN-1 block 7.5 and MT1-MMP act inh -0.7.
Screening Cc1c(N=C2N=C(NC(=O)Nc3ccc(Cl)cc3)c3ccccc32)c(=O)n(-c2ccccc2)n1C returned ADAM10 inh -5.1, ADAM17 inh -2.2, MPTP inh 2.2, SKN-1 block -7.0, GRIN3A LBD mod 1.9 and MT1-MMP act inh -19.5.
Screening CCC(Sc1nc2ccccc2c(=O)[nH]1)C(=O)O (configuration not stated) returned ADAM10 inh -7.5, ADAM17 inh -4.9, MPTP inh 1.4, SKN-1 block -19.2, GRIN3A LBD mod 2.5 and MT1-MMP act inh 2.3.
For COc1ccccc1CNC(=O)c1ccc(-c2ccccc2Cl)o1 the results were ADAM10 inh 21.4*, ADAM17 inh 12.4*, MPTP inh -0.5, SKN-1 block -6.9, GRIN3A LBD mod -26.5, MT1-MMP act inh -4.0, ADAM10 confirm 9.7 and ADAM17 ctr 1.9.
For CCOC(=O)c1c(C)[nH]c(C)c1C(=O)COC(=O)/C=C/c1ccc(Cl)cc1 the results were ADAM10 inh 5.9, ADAM17 inh 4.5, MPTP inh 1.7, SKN-1 block 2.7, GRIN3A LBD mod -19.8 and MT1-MMP act inh 1.9.
O=S(=O)(c1ccc(NC(=S)NN=C(Cc2ccccc2)Cc2ccccc2)cc1)N1CCOCC1 was read as ADAM10 inh -3.0, ADAM17 inh -2.7, MPTP inh 0.6, SKN-1 block -2.4, GRIN3A LBD mod -5.8 and MT1-MMP act inh 0.3.
`CCOC(=O)c1sc(NC(C)=O)cc1C` gave ADAM10 inh -3.8, ADAM17 inh -1.4, MPTP inh -0.3, SKN-1 block 6.2, GRIN3A LBD mod -1.2 and MT1-MMP act inh 6.0.
COc1ccc(-n2c(Cc3cccn3C)nnc2SCC(=O)Nc2ccc(Cl)cc2)cc1 was read as ADAM10 inh 86.3*, ADAM17 inh 0.3, MPTP inh 0.7, SKN-1 block 1.0, GRIN3A LBD mod -6.9, MT1-MMP act inh 4.0, ADAM10 confirm -1.7 and ADAM17 ctr 0.2.
Screening CCCCCCCOc1ccc(C2(C)NC(=O)NC2=O)cc1 (configuration not stated) returned ADAM10 inh 21.0*, ADAM17 inh 5.3, MPTP inh -0.2, SKN-1 block 1.4, GRIN3A LBD mod -1.8, MT1-MMP act inh -2.8, ADAM10 confirm 0.4 and ADAM17 ctr 0.6.
C[C@@H](c1ccccc1)N1C[C@H](COCc2ccccc2)Oc2cc(N3CC[C@H](O)C3)ccc2S1(=O)=O was read as ADAM10 inh 21.4*, ADAM17 inh 7.3, MPTP inh 0.2, SKN-1 block -2.8, MT1-MMP act inh 0.1, ADAM10 confirm 6.8 and ADAM17 ctr 1.9.
COc1ccc(NC(=O)CC2C(=O)N(CCc3ccccc3)C(=S)N2Cc2cccnc2)cc1 (configuration not stated) was read as ADAM10 inh 21.9*, ADAM17 inh 5.9, MPTP inh 1.1, SKN-1 block 6.8, GRIN3A LBD mod 8.0, MT1-MMP act inh 3.1, ADAM10 confirm 4.2 and ADAM17 ctr 0.7.
CCCCOc1ccc(/C=N/NC(=O)c2nnn(-c3nonc3N)c2CN2CCCCCC2)cc1 was read as ADAM10 inh -11.5, ADAM17 inh -3.9, MPTP inh 1.5, SKN-1 block -1.4, GRIN3A LBD mod 0.0 and MT1-MMP act inh -2.0.
CCOc1ccc(-c2nnc(SCC(=O)NC(C)(C)C)nc2-c2ccc(OCC)c(OC)c2)cc1OC was read as ADAM10 inh 23.0*, ADAM17 inh 3.7, MPTP inh 0.1, SKN-1 block 15.3, GRIN3A LBD mod 1.2, MT1-MMP act inh -0.6, ADAM10 confirm 0.0 and ADAM17 ctr 0.0.
For CCOC(=O)C(Cc1ccnc2ccccc12)=NO the results were ADAM10 inh 19.9*, ADAM17 inh 1.2, MPTP inh -1.7, SKN-1 block -9.9, GRIN3A LBD mod -0.2, MT1-MMP act inh 3.3, ADAM10 confirm -0.5 and ADAM17 ctr -0.5.
Screening C/C(CC(=O)Nc1ccc([N+](=O)[O-])cc1)=N/NC(=O)C1CC12CCC2 (configuration not stated) returned ADAM10 inh 20.3*, ADAM17 inh 8.3, MPTP inh -0.6, SKN-1 block -8.6, GRIN3A LBD mod -0.7, MT1-MMP act inh 1.1, ADAM10 confirm 2.2 and ADAM17 ctr -0.1.
